In ChEMBL document CHEMBL2029305, “N-Acyl and N-sulfonyloxazolidine-2,4-diones are pseudo-irreversible inhibitors of serine proteases” (Bioorg Med Chem Lett, 2012):
pIC50: −log10 of the molar value. Active and inactive are the calls of the source. The rule behind the calls is not given here.

Legend:
Sus scrofa [1] = species: Sus scrofa; assay: Inhibition of porcine pancreatic elastase using N-Suc-(L-Ala)3-p-nitroaniline
Sus scrofa [2] = species: Sus scrofa; assay: Inhibition of porcine pancreatic elastase using N-Suc-(L-Ala)3-p-nitroaniline assessed as remaining activity at 2.5 to 500 uM after 15 mins
Outline: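 PPE (5 µM) with inhibitor 2.5–500 µM in pH 7.25 HEPES, 15 min incubation; aliquots assayed for remaining activity (vt/v0) versus [I]/[E]0 ratio to estimate equivalents needed for inactivation.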

Sus scrofa [3] = species: Sus scrofa; assay: Inhibition of porcine pancreatic elastase using N-Suc-(L-Ala)3-p-nitroaniline at 50 to 500 uM; details: TDE = time-dependent effect
Neutrophil elastase = biological target: T1, Neutrophil elastase (Homo sapiens, UniProt P08246); assay: Inhibition of human neutrophil elastase using chromogenic substrate (N-MeOSuc-Ala-Ala-Pro-Val-p-nitroanilide after 120 mins
T1 sequence (P08246 whole entry): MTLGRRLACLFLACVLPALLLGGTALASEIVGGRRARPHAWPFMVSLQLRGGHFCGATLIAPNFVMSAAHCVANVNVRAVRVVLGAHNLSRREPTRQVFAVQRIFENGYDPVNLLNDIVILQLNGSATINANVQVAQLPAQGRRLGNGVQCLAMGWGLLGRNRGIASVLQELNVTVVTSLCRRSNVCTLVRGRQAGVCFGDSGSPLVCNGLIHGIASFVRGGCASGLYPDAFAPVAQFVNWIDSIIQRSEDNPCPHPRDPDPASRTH

Cathepsin G = biological target: T2, Cathepsin G (Homo sapiens, UniProt P08311); assay: Inhibition of cathepsin G using Suc-Ala-Ala-Pro-Phe-p-nitroanilide as substrate after 30 mins
T2 sequence (P08311 whole entry): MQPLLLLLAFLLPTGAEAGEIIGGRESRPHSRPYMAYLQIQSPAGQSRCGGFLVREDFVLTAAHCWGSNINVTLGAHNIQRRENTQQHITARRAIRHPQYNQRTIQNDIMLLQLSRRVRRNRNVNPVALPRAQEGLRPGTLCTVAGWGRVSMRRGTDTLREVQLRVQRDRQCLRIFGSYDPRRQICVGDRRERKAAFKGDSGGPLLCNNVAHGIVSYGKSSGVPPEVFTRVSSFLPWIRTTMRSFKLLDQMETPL

Sus scrofa [4] = species: Sus scrofa; assay: Inhibition of porcine pancreatic elastase using N-Suc-(L-Ala)3-p-nitroaniline at 300 molar excess
Outline: (§1)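 Pre-incubation of PPE with 300- or 600-fold molar excess of inhibitor; residual activity measured with N-Suc-(L-Ala)3-p-nitroanilide.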

Sus scrofa [5] = species: Sus scrofa; assay: Inhibition of porcine pancreatic elastase using N-Suc-(L-Ala)3-p-nitroaniline at 600 molar excess; outline: as §1
[6] = Drug degradation in methanol assessed as 2-(methoxycarbonyloxy)propan-2-yl 4-methoxybenzoylcarbamate formation at room temperature for 10 mins by TLC analysis in the presence of sodium methoxide; type: physicochemical
[7] = Drug degradation in methanol assessed as methyl 4-methoxybenzoate formation at room temperature for 10 mins by TLC analysis in the presence of sodium methoxide; type: physicochemical
[8] = Half life of the compound in phosphate buffer at pH 7.4; type: physicochemical
Outline: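 Hydrolysis in phosphate buffer, pH 7.4, at 37 °C; half-life in min.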

[9] = Drug degradation in CD3ONa/CD3OD solution assessed as 2-(methoxycarbonyloxy)propan-2-yl 4-methoxybenzoylcarbamate formation at room temperature for 15 mins by 1H-NMR analysis in the presence of sodium methoxide; type: physicochemical; details: 0.25 h
[10] = Drug degradation in CD3ONa/CD3OD solution assessed as methyl 4-methoxybenzoate formation at room temperature after 15 mins by 1H-NMR analysis in the presence of sodium methoxide; type: physicochemical; details: 0.25 h

Row | SMILES | inhibition (Sus scrofa [1]) | Activity (Sus scrofa [2]) | inhibition (Sus scrofa [3]) | pIC50 (Neutrophil elastase) | inhibition (Sus scrofa [4]) | half-life [8] | also measured
1 | CC1(C)OC(=O)N(Cc2ccccc2)C1=O | Dose-dependent effect |  | tde | 4.81 |  |  | pIC50 (Cathepsin G): 5.68
2 | CC1(C)OC(=O)N(c2ccc([N+](=O)[O-])cc2)C1=O |  |  |  | < 3.30 | inactive |  | 
3 | CC1OC(=O)N(Cc2ccccc2)C1=O (stereo not drawn) |  |  |  | < 3.30 |  |  | inhibition (Sus scrofa [5]): inactive
4 | Cc1ccc(S(=O)(=O)N2C(=O)OC(C)(C)C2=O)cc1 | Dose-dependent effect | < 20% | tde | 5.59 |  | 6.86 min | 

The next lines start with results.

Row | inhibition (Sus scrofa [1]) | Activity (Sus scrofa [2]) | inhibition (Sus scrofa [3]) | pIC50 (Neutrophil elastase) | inhibition (Sus scrofa [4]) | half-life [8] | SMILES | also measured
5 | Dose-dependent effect | < 20% | tde | 4.81 |  |  | COc1ccc(C(=O)N2C(=O)OC(c3ccccc3)C2=O)cc1 (stereo not drawn) | 
6 |  |  |  | < 3.30 |  |  | COc1ccc(N2C(=O)OC(C)C2=O)cc1 (stereo not drawn) | inhibition (Sus scrofa [5]): inactive
7 | Dose-dependent effect | < 20% | tde | 4.99 |  | 16.7 min | COc1ccc(C(=O)N2C(=O)OC(C)(C)C2=O)cc1 | Drug degradation [6]: Active; Drug degradation [7]: Active; pIC50 (Cathepsin G): 4.85; Drug degradation [9]: Active; Drug degradation [10]: Active
8 |  |  |  | < 3.30 | inactive | 38.7 min | CC1OC(=O)N(c2ccc([N+](=O)[O-])cc2)C1=O (stereo not drawn) | 
9 | Dose-dependent effect | < 20% | tde | < 3.30 |  |  | COc1ccc(C(=O)N2C(=O)OC(C)C2=O)cc1 (stereo not drawn) | 
10 |  |  |  | < 3.30 | inactive |  | COc1ccc(N2C(=O)OC(C)(C)C2=O)cc1 | 
